Laboratory results taken from ChEMBL document CHEMBL1125396, “Synthesis and in vitro biological profile of all four isomers of the potent muscarinic agonist 3-(3-methyl-1,2,4-oxadiazol-5-yl)-1-azabicyclo[2.2.1]heptane” (J Med Chem, 1992).

Experiments:
[1] = biological target: T1, Muscarinic acetylcholine receptor M1 (Rattus norvegicus, UniProt P08482); assay: Compound was tested in vitro for depolarizing response on the rat superior cervical ganglion (mediated by Muscarinic M1 receptor; type: functional, tissue-based
T1 sequence (P08482 whole entry): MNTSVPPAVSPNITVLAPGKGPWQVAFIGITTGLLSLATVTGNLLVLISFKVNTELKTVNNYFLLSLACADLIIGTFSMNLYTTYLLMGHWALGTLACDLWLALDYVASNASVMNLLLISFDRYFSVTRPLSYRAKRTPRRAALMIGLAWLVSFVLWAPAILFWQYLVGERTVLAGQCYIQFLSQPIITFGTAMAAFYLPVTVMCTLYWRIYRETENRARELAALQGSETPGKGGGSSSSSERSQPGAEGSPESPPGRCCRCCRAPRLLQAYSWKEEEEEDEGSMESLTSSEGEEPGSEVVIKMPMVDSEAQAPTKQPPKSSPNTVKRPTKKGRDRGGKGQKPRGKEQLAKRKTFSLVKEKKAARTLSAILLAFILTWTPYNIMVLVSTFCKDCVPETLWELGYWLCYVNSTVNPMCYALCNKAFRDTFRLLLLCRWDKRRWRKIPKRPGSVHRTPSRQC
Procedure, shortened: (§1)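 Responses related to a reference depolarizing response set at 1.0. Agonist concentration raised until response levelled off; EC50 taken as concentration giving half-maximum; at least two determinations, each ganglion from a different rat.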

[2] = biological target: T2, Muscarinic acetylcholine receptor (Rattus norvegicus) (UniProt P08482+P08483+P08485+P08911+P10980); assay: In vitro ability to displace [3H]oxotremorine-M from the muscarinic receptor in rat cerebral cortical membranes; type: cell membranes
Procedure, shortened: (§2)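 Rat cortical P2 membranes washed and resuspended 1/100 (wet w/v) in 20 mM HEPES pH 7.4. [3H]oxotremorine-M at 0.2-5 nM, nonspecific binding with 2 μM atropine; 40 min at 30 °C; filtration on polyethyleneimine-presoaked GF/C filters, saline wash, scintillation counting. Kapp corrected for ligand occupancy; four concentrations in triplicate; geometric mean of ≥3 determinations.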

[3] = biological target: T3, Muscarinic acetylcholine receptor M2 (Homo sapiens, UniProt P08172); assay: In vitro negative chronotropic effect on electrically driven guinea pig atria(mediated by Muscarinic M2 receptor); type: functional, Cavia porcellus; conditions: target entry is the homologue from another species
T3 sequence (P08172 whole entry): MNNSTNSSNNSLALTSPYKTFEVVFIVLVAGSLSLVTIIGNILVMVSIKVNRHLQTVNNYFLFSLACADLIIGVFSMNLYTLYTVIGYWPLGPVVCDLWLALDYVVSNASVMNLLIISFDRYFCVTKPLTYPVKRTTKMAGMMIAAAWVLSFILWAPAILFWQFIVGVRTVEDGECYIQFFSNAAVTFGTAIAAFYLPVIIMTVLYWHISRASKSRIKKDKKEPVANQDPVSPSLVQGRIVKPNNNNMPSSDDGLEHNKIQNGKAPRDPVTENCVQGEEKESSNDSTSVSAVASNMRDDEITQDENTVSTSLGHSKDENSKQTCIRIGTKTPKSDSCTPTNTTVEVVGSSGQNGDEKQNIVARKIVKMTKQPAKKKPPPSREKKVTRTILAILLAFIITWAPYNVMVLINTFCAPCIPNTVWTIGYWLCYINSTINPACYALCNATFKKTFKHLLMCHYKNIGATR
Procedure, shortened: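 Paired atria from male guinea pigs (300-400 g) under 1 g tension in Krebs bicarbonate with 22 mM glucose, paced by field stimulation (3-4 Hz, 2-3 ms). After 60 min equilibration, noncumulative dose-response curves for negative chronotropy, each application held to maximum effect; ≥45 min between curves. EC50 from geometric mean of at least two determinations.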

[4] = biological target: Muscarinic acetylcholine receptor M3 (Cavia porcellus, UniProt Q8VH26); assay: In vitro contraction of guinea pig myenteric plexus preparation (mediated by Muscarinic M3 receptor); type: functional
Sequence of Muscarinic acetylcholine receptor M3 (Q8VH26 whole entry): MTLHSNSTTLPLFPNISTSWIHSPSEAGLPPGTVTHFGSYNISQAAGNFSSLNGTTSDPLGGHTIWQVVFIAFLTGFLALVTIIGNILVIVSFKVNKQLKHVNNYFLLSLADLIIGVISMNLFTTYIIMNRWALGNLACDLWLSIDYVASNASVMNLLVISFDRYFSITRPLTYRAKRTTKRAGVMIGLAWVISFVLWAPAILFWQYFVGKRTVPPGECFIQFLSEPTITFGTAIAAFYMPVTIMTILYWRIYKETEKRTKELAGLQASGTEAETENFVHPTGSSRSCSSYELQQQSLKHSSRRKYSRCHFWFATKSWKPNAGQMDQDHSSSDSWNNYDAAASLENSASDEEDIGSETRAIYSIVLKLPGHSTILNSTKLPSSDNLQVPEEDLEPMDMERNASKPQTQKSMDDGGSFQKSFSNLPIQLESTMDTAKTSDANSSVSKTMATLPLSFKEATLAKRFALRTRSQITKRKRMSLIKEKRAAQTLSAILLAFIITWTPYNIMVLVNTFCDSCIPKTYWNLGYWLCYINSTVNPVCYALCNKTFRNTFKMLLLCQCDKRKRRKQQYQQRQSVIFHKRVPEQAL
Procedure, shortened: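 Distal ileum longitudinal muscle-myenteric plexus strips from male guinea pigs (300-400 g) under 1 g tension in 3 mL Krebs bicarbonate, 37 °C, equilibrated ≥60 min. Isometric contraction read for ≥30 s to clear peak, ≥45 min between compounds; responses as % of 1 μM carbachol maximum. EC50 by nonlinear iterative curve fitting; geometric mean of at least four determinations.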

[5] = biological target: T2, Muscarinic acetylcholine receptor (Rattus norvegicus); assay: In vitro ability to displace [3H]N-methylscopolamine from the muscarinic receptor in rat cerebral cortical membranes; type: cell membranes
Procedure, shortened: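 Rat (250-300 g) cerebral cortex crude synaptosomal-mitochondrial membranes (sucrose homogenate, 1000g then 17000g spins). [3H]NMS at 0.01–1.0 nM, nonspecific binding with 2 μM atropine; 60 min at 30 °C; GF/B filtration, saline rinses, scintillation counting. Kapp corrected for ligand occupancy; four concentrations in triplicate; geometric mean of ≥3 separate determinations.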

[6] = biological target: T4, Muscarinic acetylcholine receptor M1 (Rattus norvegicus) (UniProt P08482); assay: In vitro evaluation for the relative maximum against Muscarinic M1 receptor compare to muscarine; type: functional
T4 sequence (whole entry): T1 sequence (P08482 whole entry)
Procedure, shortened: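 Maximum depolarizing response determined by raising agonist concentration until plateau, expressed relative to muscarine; responses related to a reference depolarization set at 1.0; ganglia each from a different rat.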

[7] = biological target: Muscarinic acetylcholine receptor M3 (Cavia porcellus) (UniProt Q8VH26); assay: In vitro evaluation for the relative maximum against Muscarinic M3 receptor compare to carbachol; type: functional
Sequence of Muscarinic acetylcholine receptor M3 (Cavia porcellus) (Q8VH26 1-587): as the sequence (Q8VH26 whole entry) above
Procedure, shortened: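 Guinea pig ileum longitudinal muscle-myenteric plexus (male, 300-400 g), 1 g tension, Krebs bicarbonate at 37 °C; isometric tension change measured to peak; maximum response expressed as percentage of that to 1 μM carbachol.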

[8] = Ratio of Kapp(NMS)/Kapp(OXO-M)
Procedure, shortened: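 Ratio of Kapp values from displacement of [3H]NMS (0.01–1.0 nM, 60 min, 30 °C) and of [3H]oxotremorine-M (0.2-5 nM, HEPES pH 7.4, 40 min, 30 °C) in rat cortical membranes; 2 μM atropine nonspecific; each Kapp occupancy-corrected geometric mean of ≥3 determinations.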

[9] = biological target: T5, Muscarinic acetylcholine receptor M2 (Homo sapiens) (UniProt P08172); assay: In Vitro evaluation for the relative maximum against Muscarinic M2 receptor compare to carbachol; type: functional; conditions: Cavia porcellus
T5 sequence (whole entry): T3 sequence (P08172 whole entry)
Procedure, shortened: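 Guinea pig paired atria (male, 300-400 g) in Krebs bicarbonate with 22 mM glucose, 1 g tension, electrically paced (3-4 Hz, 2-3 ms); noncumulative dose-response curves to maximum negative chronotropic effect, ≥45 min apart; maximum response expressed relative to that of carbachol.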

[10] = biological target: T2, Muscarinic acetylcholine receptor (Rattus norvegicus); assay: In vitro ability to displace muscarinic agonist [3H]oxotremorine-M from high affinity state of the receptor in rat cerebral cortical membranes; type: cell membranes; conditions: Membrane; procedure, shortened: as §2
[11] = biological target: T1, Muscarinic acetylcholine receptor M1; assay: Compound was tested in vitro for depolarizing response on the rat superior cervical ganglion (mediated by Muscarinic M1 receptor); type: functional, tissue-based; procedure, shortened: as §1

| Structure (SMILES) | EC50 [1] | K app [2] | EC50 [3] | EC50 [4] | K app [5] | RM [6] | RM [7] | Ratio [8] | RM [9] | K app [10] | EC50 [11] |
| --- | --- | --- | --- | --- | --- | --- | --- | --- | --- | --- | --- |
| Cc1noc([C@H]2CN3CC[C@@H]2C3)n1 | 90 nM | 1.6 nM | 19 nM | 16 nM | 2200 nM | 0.76 | 0.93 | 1400 | 0.96 |  |  |
| Cc1noc([C@@H]2CN3CC[C@@H]2C3)n1 |  |  | 3.3 nM | 2.4 nM | 370 nM | 1.16 | 0.97 | 1200 | 0.94 | 0.32 nM | 7 nM |
| Cc1noc([C@H]2CN3CC[C@H]2C3)n1 |  | 0.027 nM | 0.039 nM | 0.045 nM | 32 nM | 0.94 | 0.91 | 1200 | 0.91 |  | 2.4 nM |
| C[N+](C)(C)CCOC(N)=O |  | 4.9 nM |  |  | 22000 nM |  |  | 4500 |  |  |  |
